Assay outcomes as filed in PubChem.
NPY2 pot ag: NPY-Y2 potentiators or agonists, primary screen, cell-based; Neuropeptide Y receptor type 2 (Homo sapiens), P49146; cells expressing NPY-Y2, potentiator/agonist read-out; activation, % at 3.6 µM; 0.45% of 220,000 active; AID 1359, 2008; in the data active means activation above about 27%;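 further: cells stimulated with NPY near EC25 plus isoproterenol at EC100; 0% = vehicle plus submaximal agonist and 100% = vehicle plus saturating agonist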
NPY-Y2 antag: NPY-Y2 receptor antagonists, primary screen, cell-based. inhibition, % at 2.7 µM. Neuropeptide Y receptor type 2 (Homo sapiens), P49146. 0.99% of 140,000 active. NPY-Y2 expressing cells, antagonist mode; in the data active means inhibition above about 17%;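 further: 0% = vehicle with agonist challenge and 100% = reference antagonist with challenge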
NPY-Y1 antag: NPY-Y1 receptor antagonists, primary screen, cell-based; Neuropeptide Y receptor type 1 (Homo sapiens), P25929; HEK293-CNG Y1 cells, membrane potential fluorescence; NPY at EC95, then isoproterenol; inhibition, % at 3.6 µM; 1% of 200,000 active; AID 1040, 2008;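 active means inhibition above the campaign mean inhibition of all tested compounds plus 3 SD, cut at about 20% in these data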;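 further: 0% = DMSO wells given NPY plus isoproterenol and 100% = isoproterenol alone without NPY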
Target sequence (P25929 whole entry, looked up): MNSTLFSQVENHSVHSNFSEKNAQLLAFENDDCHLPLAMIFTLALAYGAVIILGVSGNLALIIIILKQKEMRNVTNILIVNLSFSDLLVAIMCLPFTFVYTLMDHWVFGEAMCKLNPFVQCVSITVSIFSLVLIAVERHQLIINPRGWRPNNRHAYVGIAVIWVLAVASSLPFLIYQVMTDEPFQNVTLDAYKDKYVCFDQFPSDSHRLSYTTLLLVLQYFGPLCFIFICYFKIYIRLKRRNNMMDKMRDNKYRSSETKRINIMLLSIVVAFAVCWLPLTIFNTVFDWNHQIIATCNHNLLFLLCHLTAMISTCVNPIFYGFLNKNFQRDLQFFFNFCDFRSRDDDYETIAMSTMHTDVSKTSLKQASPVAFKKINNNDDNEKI
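Material: HEK293 Y1/CNG channel cell line | Also added: NPY (25 nM), isoproterenol (1 µM), Ro 20-1724 (25 µM) | Compound: One concentration, 3.6 µM, in 0.4% DMSO | Schedule: 3 h dye uptake, 1 h room-temperature compound, 45 min post-isoproterenol | Signal: Membrane-potential fluorescent dye readout | Read-out: % inhibition of NPY effect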
NPY1 pot ag: NPY-Y1 receptor potentiators or agonists, primary screen, cell-based; Neuropeptide Y receptor type 1 (Homo sapiens), P25929; NPY-Y1 expressing cells, potentiator/agonist activation; activation, % at 3.6 µM; 0.37% of 220,000 active; AID 1304, 2008; in the data active means activation above about 33%, passing the limit was not always enough;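 further: cells stimulated with NPY at EC10 then isoproterenol at EC100; 0% = low agonist plus stimulus and 100% = saturating agonist plus stimulus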
NPY-Y1 antag ct: NPY-Y1 receptor antagonists, selectivity check, counter-screen for NPY-Y2 antagonist project, cell-based; AID 1256, 2008; cell-based NPY-Y1 antagonism counterscreen; inhibition, % at 3.6 µM; 19% of 710 active; shares compounds with NPY-Y2 antag; in the data active means inhibition above about 20%;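 further: cells challenged with NPY then isoproterenol with cAMP sensed through a CNG channel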
NPY-Y2 ant conf: NPY-Y2 receptor antagonists, retest of hits, confirmation, HEK293-CNG cells, membrane potential fluorescence, triplicate; AID 1257, 2008; 32% of 710 active; shares compounds with NPY-Y2 antag; inhibition, % at 2.8 µM; HEK293 NPY-Y2 CNG channel;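 active means mean inhibition of triplicate wells above the hit cutoff set in the primary screen, cut at about 17% in these data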;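 further: 0% = DMSO with NPY challenge and 100% = BIIE0246 high control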
* marks the source's active call; other numbers are inactive results; . = no result shown. Rows were chosen to be rich in hits. Some 1.8% of all compounds tested hit in one or more screens of this group.

SMILES	NPY2 pot ag	NPY-Y2 antag	NPY-Y1 antag	NPY1 pot ag	NPY-Y1 antag ct	NPY-Y2 ant conf
Cc1noc(C)c1CSc1nc2ccccc2c(=O)n1-c1ccc(F)cc1F	-2.4	24.8*	18.4	-16.6	20.4*	13.9
O=C(Cc1ccccc1)Nn1cnc2ccccc21	-7.1	24.7*	3.3	3.4	1.8	-0.3
O=C(NC1CCCC1)C(c1cccs1)N(Cc1ccco1)C(=O)c1csnn1 (stereo unspecified)	8.9	-0.6	2.8	-27.1	.	.
COc1ccc(OC)c(-c2cc(C(=O)N3CCCc4ccccc43)no2)c1	-30.6	17.5*	18.7	-33.4	9.8	5.4
COc1ccc(OCCNc2cc(N3CCCCC3)ccc2[N+](=O)[O-])cc1	-6.8	17.5*	6.8	-12.2	4.3	7.1
Nc1nc(CN2CCC(Cc3ccccc3)CC2)nc(Nc2ccccc2)n1	-7.3	19.0*	12.9	-46.0	16.0	14.6
Cc1cccc(OCCCC(=O)NCC(=O)Nc2cccc(C)c2C)c1	-21.8	.	5.0	-3.8	.	.
CCCn1c(=O)c2ccccc2n2c(SCCOc3ccc(C)cc3)nnc12	-13.3	19.8*	7.9	-19.6	14.6	11.2
CCCc1ccc(NS(=O)(=O)c2c(C)oc(C)c2C(=O)OC)cc1	-5.3	.	.	-11.6	.	.
COc1cc(SSc2cc(OC)cc([N+](=O)[O-])c2N)c(N)c([N+](=O)[O-])c1	-1.1	.	.	-5.7	.	.
CN(C)CCCSc1nc(-c2ccccc2)nc2c1CCC2	-13.4	21.2*	20.1	-64.8	16.1	22.9*
COc1ccc(C2C(C#N)=C(C)NC(C)=C2C(=O)OC(C)C)c(OC)c1 (stereo unspecified)	10.6	.	3.3	-15.7	.	.
CCc1ccc(C(=O)COC(=O)[C@@H](NC(N)=O)[C@@H](C)CC)cc1	-5.4	.	5.6	-8.6	.	.
O=C(O)CCC(=O)Nc1ccc(C(=O)OCC(=O)c2ccc(Cl)cc2Cl)cc1	18.1	.	0.9	15.4	.	.
Cc1cccn2c(CN(C)CCC3CCCCO3)c(C(=O)N3CCCCC3)nc12 (stereo unspecified)	-14.1	.	13.6	-14.3	.	.
COc1ccc(Nc2nc(N3CCCC3)c3ccccc3n2)cc1	4.3	32.2*	14.1	-24.1	24.4*	33.8*
CCC(C)(C)n1nnnc1C(c1ccc(C)cc1)N(Cc1ccco1)Cc1cccs1 (stereo unspecified)	1.1	22.5*	17.8	-22.5	10.3	9.8
CCNC(=S)Nc1cccc(F)c1C	-13.7	.	-2.7	-11.5	.	.
Cc1cccc(-n2cnc3c(sc4nc(N5CCOCC5)c5c(c43)CCCC5)c2=O)c1	-31.2	.	.	-40.7	.	.
Nc1c(C(=O)Nc2ccc(F)cc2)sc(=S)n1-c1ccccc1F	-35.3	.	9.6	-9.6	.	.
CCCCOc1ccc(C2=NNC(=O)CC2)cc1	-9.9	22.5*	9.4	-39.6	19.0	39.4*
CCCCCSc1nnc(-c2ccccc2N)c(=O)[nH]1	-6.9	19.2*	6.6	-11.1	15.2	11.6
COc1ccc(NC(=O)c2cc3ccc4c5ccccc5[nH]c4c3cc2O)cc1	21.2	.	.	18.0	.	.
O=C(OCCN1C(=O)c2cccc3c(N4CCOCC4)ccc(c23)C1=O)c1cccc(Cl)c1	0.8	20.4*	1.7	5.9	29.1*	40.3*
Cc1nc2ccc(F)cc2cc1C(=O)Nc1ccc(Cl)c(Cl)c1	-12.3	23.1*	5.8	-3.1	13.8	31.4*
SMILES	NPY2 pot ag	NPY-Y2 antag	NPY-Y1 antag	NPY1 pot ag	NPY-Y1 antag ct	NPY-Y2 ant conf
Nc1nonc1C(=O)NCCNCc1cc(Br)ccc1OCc1ccc(F)cc1	-7.3	15.2	14.0	-39.0	.	.
CC(C)CCC(C)N=Cc1c(O)n(Cc2ccccc2)c(=O)c2ccccc12 (stereo unspecified)	-3.0	21.3*	13.7	-19.8	26.6*	20.8*
Cc1cccc(CC2CC(=O)N(c3nc4ccccc4s3)C2=O)c1 (stereo unspecified)	-7.1	.	12.5	-7.0	.	.
COCCN(C(=O)Cn1nnc2ccccc21)C(C(=O)NC1CCCCC1)c1ccc(OC)cc1OC (stereo unspecified)	-52.7	19.4*	20.1	-94.9	17.6	17.1
COC(=O)Nc1nc(-c2ccccc2)c(C(=O)c2ccc(Cl)cc2)s1	-23.6	5.9	6.0	-12.6	.	.
CNC(=O)CSc1nnc(-c2ccccn2)n1Cc1ccco1	20.8	.	.	16.2	.	.
COC(=O)c1c(C)oc2ccc(N(C(=O)c3ccncc3)S(=O)(=O)c3ccc4ccccc4c3)cc12	-31.4	22.9*	3.4	-18.5	19.4	31.2*
